From ChEMBL document CHEMBL2046393, “Enantiomeric derivatives of tokinolide B: absolute configuration and biological properties” (J Nat Prod, 2012)

Assays:
Format in all cases: functional, cell-based
[1] = system: K562; assay: Cytotoxicity against human K562 cells assessed as growth inhibition after 48 hrs by SRB assay; settings: K562, 48 h
In short: (§1)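 Cell lines from NCI, grown in RPMI-1640 with 10% FBS and antibiotics at 37 °C, 5% CO2. Seeding: HCT-15 10 × 10^4 cell/well, K562 5 × 10^4 cell/mL, SKLU-1 7500 cell/mL. After 24 h, compound added for 48 h. Cells fixed in cold TCA (60 min, 4 °C), stained with 0.4% SRB, dye extracted in Tris base, OD read at 515 nm. IC50 from linear regression; means ± SEM, three replicates.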

[2] = system: HCT-15; assay: Cytotoxicity against human HCT15 cells assessed as growth inhibition after 48 hrs by SRB assay; settings: HCT-15, 48 h; in short: as §1
[3] = system: SK-LU-1; assay: Cytotoxicity against human SKLU1 cells assessed as growth inhibition after 48 hrs by SRB assay; settings: SK-LU-1, 48 h; in short: as §1

Question: How did the IC50 [1] turn out when `CCCC[C@]12O[C@@]34CCCC=C3C(=O)O[C@]43[C@@H](CCC)[C@@H]4C=C(C(=O)N1[C@H](C)c1ccccc1)[C@@]32CC4` was run?
Answer: 5.7 µM

Question: What about the IC50 [2] of the same compound?
Answer: 5.4 µM

Question: And the IC50 [3]?
Answer: 4.1 µM

Question: What does the source list for `CCCC[C@@]12O[C@]34CCCC=C3C(=O)O[C@@]43[C@H](CCC)[C@H]4C=C(C(=O)N1[C@H](C)c1ccccc1)[C@]32CC4`?
Answer: IC50 [1]: 21.7 µM; IC50 [2]: 8.5 µM; IC50 [3]: 5.9 µM

Question: Which results are given for `CCCC[C@@]12O[C@]34CCCC=C3C(=O)O[C@@]43[C@H](CCC)[C@@H]4C=C(C(=O)N1[C@@H](C)c1ccccc1)[C@]32CC4`?
Answer: IC50 [1]: 13.9 µM; IC50 [2]: 7.5 µM; IC50 [3]: 4.9 µM

Question: What does the source list for `CCCC[C@]12O[C@@]34CCCC=C3C(=O)O[C@]43[C@@H](CCC)[C@H]4C=C(C(=O)N1[C@@H](C)c1ccccc1)[C@@]32CC4`?
Answer: IC50 [1]: 5.2 µM; IC50 [2]: 5.2 µM; IC50 [3]: 4.3 µM

Question: Which IC50 [1] does the source give for `CCC/C=C1\OC(=O)C2=C[C@H]3CCC21[C@]1(OC(=O)C2=C1CCC=C2)[C@@H]3CCC` (mixture of isomers) here?
Answer: 26.6 µM

Question: And the IC50 [2]?
Answer: 10.5 µM

Question: What about the IC50 [3] of the same compound?
Answer: 7.1 µM

Question: What does the source list for `CCC/C=C1\OC(=O)C2=C1CC[C@H]1[C@@H]2[C@@]2(OC(=O)C3=C2CCC=C3)[C@H]1CCC` (racemic)?
Answer: IC50 [1]: 46.1 µM; IC50 [2]: 44.8 µM; IC50 [3]: 13.2 µM

Question: Which results are given for `C=C1C(=O)O[C@@H]2C[C@@H](C)[C@@H]3C=CC(=O)[C@@]3(C)[C@@H](O)[C@H]12` [HELENALIN]?
Answer: IC50 [1]: 0.28 µM; IC50 [2]: 0.29 µM; IC50 [3]: 0.21 µM
